According to ChEMBL document CHEMBL1124626, “Inhibition of 125I-labeled ristocetin binding to Micrococcus luteus cells by the peptides related to bacterial cell wall mucopeptide precursors: quantitative structure-activity relationships” (J Med Chem, 1989):
Peptide text beside a SMILES is read from it.

The molecules below were run on Micrococcus luteus (assay: Inhibition of [125I]ristocetin binding to micrococcus luteus cells.).
Format: functional, organism-based
In short: (§1)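 Lyophilized M. luteus cells were boiled in 1% sodium lauryl sulfate, washed with water, and stored at 4 °C. Ristocetin was iodinated with 125I/I2 and purified on CM-cellulose. Duplicate tubes held 50 μg cells, 1 μg labeled antibiotic and varied N-acetyl peptide in sodium citrate buffer, pH 5.1, in 0.2 mL at room temperature. Tubes were centrifuged at 10000g for 10 min and supernatant γ-counted. Ki came from Cheng-Prusoff using the Scatchard Kd.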
`CC(=O)N[C@H](C)C(=O)O` gave a Ki of 3200 µM.
`CC(=O)NCC(=O)N[C@@H](CC(C)C)C(=O)O` gave a Ki of 590 µM.
With `CSCC[C@@H](NC(C)=O)C(=O)O` the Ki was 2400 µM.
In the case of `CC(=O)N[C@H](C)C(=O)NCC(=O)O`, the Ki is reported as 3100 µM.
For `CC(=O)N[C@@H](Cc1ccccc1)C(=O)NCC(=O)NCC(=O)O` (Ac-Phe-Gly-Gly-OH), the Ki was 1600 µM.
`CC(=O)NCC(=O)N[C@H](Cc1ccccc1)C(=O)O` was tested, and the Ki was 9.8 µM.
For `CC(=O)N[C@H](Cc1c[nH]c2ccccc12)C(=O)O`, the Ki was 160 µM.
Molecule `CC(=O)N[C@H](Cc1ccccc1)C(=O)O` has a Ki of 100 µM.
`CC(=O)N[C@H](CC(C)C)C(=O)NCC(=O)O` showed a Ki of 11000 µM.
For `CC(=O)N[C@H](C)C(=O)N[C@H](C)C(=O)N[C@H](C)C(=O)O`, the Ki was 42 µM.
Work on `CC(=O)N[C@H](C)C(=O)N[C@H](Cc1ccccc1)C(=O)O` yielded a Ki of 8.7 µM.
`CC(=O)N[C@@H](Cc1c[nH]c2ccccc12)C(=O)NCC(=O)NCC(=O)O` (Ac-Trp-Gly-Gly-OH) showed a Ki of 1200 µM.
`CC(=O)NCC(=O)O` [ACETURIC ACID] was tested, and the Ki was 29000 µM.
`CC(=O)N[C@H](CC(C)C)C(=O)N[C@H](CC(C)C)C(=O)O` gave a Ki of 4500 µM.
In the case of `CC(=O)N1CCC[C@H]1C(=O)NCC(=O)NCC(=O)O` (Ac-Pro-Gly-Gly-OH), the Ki is reported as 1600 µM.
`CC(=O)N[C@H](C)C(=O)N[C@H](C)C(=O)O` gave a Ki of 73 µM.

Each molecule was assayed on Micrococcus luteus (assay: Inhibition of [125I]ristocetin binding to micrococcus luteus cell wall (UDP-N-acetylmuramylpentapeptide).).
Format: functional, organism-based
In short: as §1
In the case of `CC[C@@H](C)[C@@H](NC(C)=O)C(=O)O`, the Ki is reported as 2800 µM.
`CC(=O)N[C@H](CC(C)C)C(=O)O` gave a Ki of 2800 µM.
For `C[C@@H](NC(=O)OCc1ccccc1)C(=O)O`, the Ki was 5100 µM.
For `CC(=O)NC(C(=O)O)c1ccc(O)cc1` (centres undefined), the Ki was 4200 µM.
Molecule `CC(=O)N[C@@H](CCCCN)C(=O)N[C@H](C)C(=O)N[C@H](C)C(=O)O` has a Ki of 16 µM.
Work on `CC(=O)N[C@@H](Cc1ccc(O)cc1)C(=O)NCC(=O)NCC(=O)O` (Ac-Tyr-Gly-Gly-OH) yielded a Ki of 1300 µM.
Work on `CC(=O)NCC(=O)N[C@H](CO)C(=O)O` yielded a Ki of 540 µM.
For `CC(=O)NCC(=O)N[C@H](C)C(=O)O`, the Ki was 130 µM.
`CC(=O)N[C@@H](C(=O)O)C(C)C` was tested, and the Ki was 3100 µM.
`CC(=O)N[C@H](CC(C)C)C(=O)NCC(=O)NCC(=O)O` gave a Ki of 1900 µM.
`CC(=O)N[C@H](CC(N)=O)C(=O)O` gave a Ki of 9000 µM.
Molecule `CC(=O)NCC(=O)NCC(=O)O` has a Ki of 4600 µM.
`CC(=O)NCC(=O)N[C@H](CC(N)=O)C(=O)O` was tested, and the Ki was 720 µM.
`CC(=O)N[C@@H](CC(C)C)C(=O)NCC(=O)NCC(=O)O` gave a Ki of 2000 µM.
In the case of `CC(=O)NCC(=O)N[C@@H](C(=O)O)C(C)C`, the Ki is reported as 340 µM.
`CC(=O)NCC(=O)N[C@@H](C(=O)O)[C@H](C)O` gave a Ki of 4700 µM.
`CC(=O)NCC(=O)NCC(=O)NCC(=O)O` (Ac-Gly-Gly-Gly-OH) gave a Ki of 7100 µM.
Work on `CC(=O)NCC(=O)N[C@H](CC(=O)O)C(=O)O` yielded a Ki of 1400 µM.
